NR2E3 ag-1: agonists of human nuclear receptor NR2E3; Q9Y5X4; GST-NR2E3/biotin-RetCOR TR-FRET, 1536-well; inhibition of corepressor binding, % at 4.78 µM; actives 0.12% (n = 320,000);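 active = percent inhibition above the cutoff of mean plus 3 SD of all tested compounds, set per screening campaign, cut at about 20% in these data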
Target sequence (Q9Y5X4 whole entry, looked up): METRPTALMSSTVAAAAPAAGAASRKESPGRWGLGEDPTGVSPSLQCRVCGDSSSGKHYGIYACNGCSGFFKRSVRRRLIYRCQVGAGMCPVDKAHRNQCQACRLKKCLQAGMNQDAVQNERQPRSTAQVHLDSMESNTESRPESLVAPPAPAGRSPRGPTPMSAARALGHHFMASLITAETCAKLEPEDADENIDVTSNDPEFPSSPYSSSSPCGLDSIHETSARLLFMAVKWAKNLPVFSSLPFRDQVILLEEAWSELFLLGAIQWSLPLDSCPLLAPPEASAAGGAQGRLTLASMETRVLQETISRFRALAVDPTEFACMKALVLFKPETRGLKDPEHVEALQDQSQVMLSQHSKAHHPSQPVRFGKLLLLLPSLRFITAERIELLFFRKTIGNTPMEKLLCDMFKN
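Material – GST-tagged NR2E3 plus biotinylated RetCOR corepressor · Quantity – NR2E3 fusion 1.35 nM · Times – 5 h incubation at 4 °C · Medium – pH 7.5 Tris-based buffer · Technique – TR-FRET, Eu(K)-anti-GST donor, streptavidin-D2 acceptor, ex 340, em 617/671 nm · Benchmarks – high control biotin, low control 0.6% DMSO · Format – 1536-well plates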
NR1D1 modulator: Rev-erb alpha (human) modulation; actives 0.79% (n = 370,000); AID 1259318; activity, % at 10 µM; P20393; Rev-erbα–FITC-DNA binding, fluorescence polarization, 90 min;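 active = activity above about 14%, limit read from the data; passing the limit was not always enough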
PG9 binder: small molecules binding HIV-1 gp120 antibody PG9 | TR-FRET gp120-PG9 antibody binding | inhibition, % at 6.7 µM | actives 0.43% (n = 360,000); in the data active = inhibition above about 8.5%
NR2E3 ag-2: activates human NR2E3 receptor | Q9Y5X4 | CHO-S Gal4-NCOR/VP16-NR2E3 two-hybrid, luciferase | inhibition of corepressor binding, % at 3.98 µM | actives 0.35% (n = 360,000);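 active = inhibition above the mean of all tested compounds plus 3 SD, cut at about 70% in these data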;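 also: higher means lower luciferase signal from less NR2E3 corepressor binding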
NR2E3 ag conf: NR2E3 agonism confirmed in two-hybrid assay; shares compounds with NR2E3 ag-2; CHO-S mammalian two-hybrid NR2E3-NCOR, luciferase luminescence; inhibition, % at 3.98 µM; actives 51% (n = 2,300); AID 624378;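 active = average inhibition above a cutoff equal to the mean inhibition of all tested compounds plus one SD, cut at about 70% in these data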
VP16 counter: reduces GAL4-VP16 reporter signal in NR2E3 counterscreen; inhibition, % at 3.98 µM; shares compounds with NR2E3 ag-2; CHO-S GAL4-VP16 luciferase reporter, luminescence; actives 29% (n = 2,300);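 active = mean inhibition above a cutoff equal to the average over all tested compounds plus one standard deviation, cut at about 70% in these data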;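 also: luciferase from a UAS reporter driven by GAL4-VP16 transactivation; higher means less reporter light so more repression of VP16 activity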
Hits are given with their value; i = inactive; nt = no result given. Compounds with a hit are over-represented: about 1.4% of the library has one in this group of screens.

SMILES	NR2E3 ag-1	NR1D1 modulator	PG9 binder	NR2E3 ag-2	NR2E3 ag conf	VP16 counter
COc1ccc2c(Cl)c(C(=O)NN)sc2c1	i	i	i	i	nt	nt
CCCSS/C(CCO)=C(/C)N(C=O)Cc1cnc(C)nc1N	nt	i	nt	nt	nt	nt
O=C(Nc1ccc2c(c1)OCCO2)NC1(C(F)(F)F)Oc2ccccc2O1	i	i	i	i	i	i
CC1C/C(=N\NC(=S)NCc2ccccc2)CC(C)(C)C1 (stereo unspecified)	i	i	i	i	i	i
COc1ccc(OC)c(NC(=O)c2nnn(Cc3ccccc3C)c2N)c1	i	i	i	i	80	i
COc1cccc(Cn2nnc(C(=O)Nc3cc(C)ccc3OC)c2N)c1	i	nt	nt	i	i	i
CC(=NNC(=S)N1CCCC1)c1ccccn1	nt	i	i	86.5	i	i
CC1CCN(c2ccc(S(=O)(=O)N3CCC(C)CC3)cc2N)CC1	i	i	i	100.0	87.4	72.1
COc1ccc(NS(=O)(=O)c2ccc(C(=O)N3CCC(C)CC3)cc2)cc1	nt	i	i	i	i	i
Cc1nn(Cc2ccc(C(=O)Nc3nccs3)cc2)c(C)c1Cl	i	i	i	i	i	i
CCn1c(SCC(=O)Nc2ccc(S(=O)(=O)Nc3cc(C)nc(C)n3)cc2)nc2sc(C)c(C)c2c1=O	nt	i	nt	nt	nt	nt
CC1Sc2ccc(S(=O)(=O)N3CCC(C(=O)Nc4cccc(Cl)c4)CC3)cc2NC1=O (stereo unspecified)	i	i	i	i	i	i
Cc1ccc(-c2csc3ncnc(N4CCN(Cc5ccccc5)CC4)c23)cc1	i	i	i	i	nt	nt
CCOC(=O)C1(Cc2ccccc2)CCN(Cc2ccccc2[N+](=O)[O-])CC1	nt	i	nt	nt	nt	nt
Cc1ccc([C@H]2C(C(=O)O)=CC[C@@H](c3ccc(Cl)c(Cl)c3)N2S(=O)(=O)c2ccc(C)cc2)cc1	nt	i	i	i	i	i
O=C(Nc1ccc(OCC(F)(F)C(F)F)c(C(F)(F)F)c1)c1ccc(Cl)cc1	i	i	i	90	i	i
CN1OC[C@@H]2CN[C@H](c3ccc(-c4ccc(C#N)cc4)cc3)C[C@@H]21	nt	i	i	i	nt	nt
Cc1ccc(C(=O)NC2CCCc3c2cnn3-c2ccc(F)cc2F)cn1 (stereo unspecified)	i	i	i	100	95	79
O=C(Nc1cccc(S(=O)(=O)N2CCCCC2)c1)c1ccccc1NS(=O)(=O)c1ccc(F)cc1	i	i	i	86	98	71
CNc1nc(NCc2ccc(C)cc2C)c2sccc2n1	nt	i	i	i	i	i
O=[N+]([O-])c1ccc(N2CCN(C(=S)Nc3ccc(F)cc3F)CC2)cc1	i	i	i	74	73	i
CCOc1ccc(C2/C(=C(\O)c3ccc4c(c3)OCCO4)C(=O)C(=O)N2Cc2cccnc2)cc1OCC (stereo unspecified)	i	i	i	i	nt	nt
Cc1c(N/N=C(\C#N)C(=O)c2ccc(Cl)cc2)c(=O)n(-c2ccccc2)n1C	i	i	i	i	nt	nt
COc1ccc(CNCC#Cc2ccc(C(F)(F)F)cc2)c(OC)c1	nt	i	nt	nt	nt	nt
CCN(C(=O)c1ccc(C(C)(C)C)cc1)c1nnc(Cn2nnc3ccccc32)s1	i	i	i	89.0	92.4	77.3
SMILES	NR2E3 ag-1	NR1D1 modulator	PG9 binder	NR2E3 ag-2	NR2E3 ag conf	VP16 counter
Cc1ccc(Nc2nccc(N(C)c3ccc4c(C)n(C)nc4c3)n2)cc1S(N)(=O)=O	nt	i	nt	nt	nt	nt
C=CCN1C/C(=C/c2ccccc2)N2C(=O)CC(c3ccccc3)N=C12 (stereo unspecified)	nt	i	nt	nt	nt	nt
COc1ccc(CC2(CO)CCN(CC3=Cc4cc(Cl)ccc4OC3)CC2)cc1	i	i	i	i	96	74
COc1cc(/C=N/NC(=O)c2cc(C34CC5CC(CC(C5)C3)C4)[nH]n2)ccc1O	i	i	i	70	i	i
COc1ccc2cc(/C=N/NC(=O)c3ccc(CN(c4ccc(C)c(C)c4)S(C)(=O)=O)cc3)c(Cl)nc2c1	i	i	i	i	nt	nt
COC(=O)C12OCC34C(CC5C(C)=C(O)C(=O)CC5(C)C3C(O)C1O)OC(=O)C(OC(=O)C=C(C)C)C24 (stereo unspecified)	nt	i	i	103.4	99.5	98.4
CC(C)[C@H]1/C(=C/C2CC2)N2C(=O)C[C@H](c3cccc(C(F)(F)F)c3)N=C2N1Cc1ccc2c(c1)OCO2	nt	i	nt	nt	nt	nt
O=S(=O)(c1ccccc1)c1nc(-c2ccc(F)cc2)oc1NCC1CCCO1 (stereo unspecified)	i	i	i	i	nt	nt

Screening data: PubChem, several laboratories
